This is a sample that favours compounds with a hit; in the whole collection about 4.8% have one here.
CSC inhib – cancer stem cell viability inhibitors, primary screen, luminescence; cancer stem cell-like cells viability; inhibition, % at 7.5 µM; 300,000 tested, 1.1% active; AID 2717, 2010; in the data active = inhibition above about 75%; tested in HMLE shEcad cells
CHOP UPR activ – activators of apoptotic CHOP UPR arm, primary screen, cell-based, CHO-CHOP luciferase reporter, luminescence, uHTS; UPR activation; percent of tunicamycin response over DMSO baseline; 330,000 tested, 0.34% active; activation, % at 10 µM; AID 449763, 2010;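 active = at 10 µM dose, activation of 40% or more, normalized to positive control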
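Test system: CHO CHOP reporter cells. Input: 500 CHO-CHOP cells per well. Medium: F12 with 10% FBS. Technique: luciferase luminescence. Measure: percent activation relative to tunicamycin control. Dosing: 10 µM compound, 0.5% DMSO. Timing: 16-18 h cell attachment, then 6 h compound exposure, 37 °C.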
SKKanGAS inh – S. pyogenes SKKanGAS growth inhibitors in kanamycin, primary screen, streptokinase expression inhibitor project, SKKanGAS strain, BacTiter-Glo luminescence | 6 h | inhibition, % at 7.5 µM | 300,000 tested, 1.3% active | AID 1662, 2009;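 active = mean replicate score, as percent of positive control median, at least 50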;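 note: strain carries kanamycin resistance gene driven by streptokinase promoter and grows in 40 µg/ml kanamycin; loss of luminescence reflects streptokinase promoter inhibition or plain growth inhibition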
UPR XBP1 act – activators of adaptive XBP1 UPR arm, primary screen, cell-based, CHO-XBP1 luciferase reporter, luminescence, uHTS. IRE1-XBP1 UPR activation; percent of tunicamycin response, DMSO as zero. activation, % at 20 µM. 330,000 tested, 0.33% active;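 active = versus positive control, 20 µM dose yields 30% or more activation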
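Material: CHO-XBP1 cells stably carrying IRE1-XBP1-driven luciferase reporter / Amount: 1000 cells per well / Compound: 20 µM, 1% DMSO / Times: 6 h treatment, 37 °C / Detection: luciferase luminescence / Measure: % activation of reporter signal versus tunicamycin and DMSO controls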
Beta apoptosis – inhibitors of cytokine-induced beta cell apoptosis, primary screen, luminescence | protection from apoptosis, % (no concentration beside the values) | 300,000 tested, 0.8% active | INS-1E cytokine-induced death, ATP luminescence, 48 h; percent of positive-control rescue, neutral wells zero;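 active = Every replicate reaches about 75%, or at least half do and their mean reaches it too, limit read from the data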;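 note: higher means more ATP so stronger rescue from cytokine killing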
Mdm2-MdmX inh – inhibitors of human Mdm2-MdmX association, primary screen, cell-based, luminescence, split luciferase, SaOS-2, uHTS. Protein Mdm4 (Homo sapiens) + E3 ubiquitin-protein ligase Mdm2 (Homo sapiens), …. SaOS-2 split-luciferase Mdm2/MdmX complementation. inhibition, % at 8 µM. 330,000 tested, 3% active. AID 485346, 2010;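 active = inhibition of at least 50% at 8 µM in the primary screen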
Mdm2 MdmX conf – Mdm2-MdmX complex disruptors, retested hits, confirmation, luminescence, single concentration | 10,000 tested, 55% active | Mdm2-MdmX binding, luminescent assay | inhibition, % at 8 µM | AID 489028, 2010 | shares compounds with Mdm2-MdmX inh; in the data active = inhibition above about 40%
FLuc counter – full-length luciferase signal inhibition, confirmation, counter-screen for Mdm2/MdmX interaction inhibitor project, cell-based, single concentration, SaOS-2; shares compounds with Mdm2-MdmX inh; SaOS-2 full-length luciferase counterscreen, luminescence; inhibition, % at 8 µM; 6,200 tested, 77% active; AID 504607, 2011;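 active = mean inhibition at 8 µM reaching about 37%, which flags the compound as non-specific, limit read from the data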;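 note: p53-null SaOS-2 cells with luciferase driven by a doxycycline-inducible promoter; compound on cells about two nights before reading with doxycycline added after day one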
Each line names hits and unclear results; the compound was inactive in the other large screens (follow-up assays come after a bar, where shown).

C=CCn1c(C)cc(C(=O)CN2C(=O)NC3(CCCc4ccccc43)C2=O)c1C (stereo not drawn)	none
COc1ccccc1CNC(=O)c1nn(-c2ccc(C)cc2)c(=O)c2c1c1ccccc1n2C	Mdm2-MdmX inh 79.1 | Mdm2 MdmX conf inactive
CCOCC(=O)Nc1c(C(=O)Nc2ccccc2OC)oc2ccccc12	none
Cc1ccc(-c2nc(C(=O)NCC3CCCO3)cc3c2[nH]c2ccccc23)cc1 (stereo not drawn)	Mdm2-MdmX inh 73.4 | Mdm2 MdmX conf 44.4 | FLuc counter 65.7
CCC(O)CNC(=O)NC(=C(Cl)Cl)c1ccc(C)c(F)c1 (stereo not drawn)	Mdm2-MdmX inh 77 | Mdm2 MdmX conf inactive | FLuc counter 38
COCCn1c(-c2ccc(-c3ccccc3Cl)o2)nc2c1c(=O)[nH]c(=O)n2CC(C)C	Mdm2-MdmX inh 59.4 | Mdm2 MdmX conf inactive
O=C1N=C(N2CCCCC2)S/C1=C\c1ccccc1F	none
COc1ccccc1C(=O)NC(CCSC)C(=O)NCC(c1cccs1)N1CCOCC1 (stereo not drawn)	none
O=[N+]([O-])c1ccc(Cl)cc1Sc1cccc2cccnc12	none
CCCCn1c(NC(=O)c2ccccc2Cl)c(C#N)c2nc3ccccc3nc21	Mdm2-MdmX inh 58 | Mdm2 MdmX conf inactive
CC(C)(C)n1nnnc1C(c1ccc(Cl)cc1)N(Cc1cccnc1)Cc1ccco1 (stereo not drawn)	none
Cc1cc(C)c2nc(N(CCCN(C)C)C(=O)c3ccc(S(=O)(=O)N4CCCCCC4)cc3)sc2c1	Mdm2-MdmX inh 80 (no result: Beta apoptosis) | Mdm2 MdmX conf 50 | FLuc counter 71
COc1ccccc1CCCNC(=O)C1CCC(=O)N(CCc2cccc(F)c2)C1 (stereo not drawn)	none
Cc1cc(=O)[nH]c(N=N/C(=N/Nc2ccccc2C)c2ccccc2)n1	Beta apoptosis 93, Mdm2-MdmX inh 69 | Mdm2 MdmX conf 82 | FLuc counter 49
CCCCCOc1ccc(NC(=O)CSc2cccc3cccnc23)cc1	none
Oc1ccc(/C=N/Nc2ccc(C(F)(F)F)cn2)c(O)c1	CSC inhib 102, Mdm2-MdmX inh 64 | Mdm2 MdmX conf inactive | FLuc counter 56
COc1ccc(-n2nc(C(=O)NCC(=O)Nc3cccc(Cl)c3)c3ccccc3c2=O)cc1	none (no result: Beta apoptosis)
Cc1cc(C(=O)Nc2ccc(Cl)cc2)c(C)n1-c1ccccc1	Mdm2-MdmX inh 89 (no result: Beta apoptosis) | Mdm2 MdmX conf 89 | FLuc counter inactive
CCN1CCN(c2ccc(S(=O)(=O)N3CCOCC3)cc2NC(=O)c2cccc([N+](=O)[O-])c2)CC1	none (no result: SKKanGAS inh)
Cc1ccc(NC(=O)c2cc(C)n(-c3cccc(C)c3)c2C)cc1	none
O=c1c2ccccc2nc2sc(Nc3cccc(Cl)c3)nn12	Mdm2-MdmX inh 73 (no result: SKKanGAS inh) | Mdm2 MdmX conf inactive
O=C(NC(Cc1c[nH]c2ccccc12)C(=O)Nc1ccc(F)c([N+](=O)[O-])c1)c1cccs1 (stereo not drawn)	Mdm2-MdmX inh 96 | Mdm2 MdmX conf 87 | FLuc counter inactive
CCCC(=O)Nc1ccc(C2C(=O)c3ccccc3C2=O)cc1	none
CCn1c2ccccc2c2cc(NC(=O)c3ccc(=O)oc3)ccc21	none
CCSc1nnc([C@H](Cc2ccccc2)NC(=O)OC(C)(C)C)o1	none
CC1=C/C(=N\OS(=O)(=O)c2ccccc2)C(C)=CC1=O	CSC inhib 118, Beta apoptosis 112, Mdm2-MdmX inh 96 (no result: SKKanGAS inh) | Mdm2 MdmX conf 84 | FLuc counter 53
O=C(CCNC(=O)c1ccc(Br)cc1)NCCCSc1ccccc1	none
COc1cccc(-c2nnc3sc(C4CCCCC4)nn23)c1	Mdm2-MdmX inh 85 | Mdm2 MdmX conf 78 | FLuc counter inactive
COC(=O)C1CCN(C(=O)c2oc3c(Cl)cc(C)cc3c2C)CC1	none
Cc1ccccc1C(=O)Nc1ccc(-c2nc3ccc(C(=O)c4ccccc4)cc3[nH]2)cc1	CSC inhib 84, Mdm2-MdmX inh 67 | Mdm2 MdmX conf inactive | FLuc counter 46
CC(=O)Nc1ccc(S(=O)(=O)Nc2nc3ccc(C)cc3s2)cc1	none
COc1ccc(C(CNC(=O)c2ccc(S(=O)(=O)N3CC(C)CC(C)C3)cc2)N(C)C)cc1 (stereo not drawn)	Mdm2-MdmX inh 51.4 (no result: SKKanGAS inh) | Mdm2 MdmX conf inactive
O=C(Nc1ccc(F)cc1)c1ccccc1F	none
COc1ccc(Br)cc1/C=N/NC(=O)c1ccc(COc2ccc3c(c2)CCC3)o1	none (no result: CSC inhib)
CN(Cc1ccccn1)C(=O)C1CCC(=O)N(Cc2cccc(C(F)(F)F)c2)C1 (stereo not drawn)	none
COc1ccccc1NC(=O)c1sc2ncn(Cc3ccc(C)cc3)c(=O)c2c1C	Mdm2-MdmX inh 55 | Mdm2 MdmX conf inactive
O=C(Cn1cc([N+](=O)[O-])cn1)N1CCN(Cc2ccc3c(c2)OCO3)CC1	none
COc1ccccc1N1CCN(C(=O)c2ccc3[nH]c(C)c(C)c3c2)CC1	Mdm2-MdmX inh 51 | Mdm2 MdmX conf 63 | FLuc counter 66
CCCCn1c(=O)[nH]c(=O)c2c1nc(-c1ccc(-c3ccccc3Br)o1)n2CCOC	Mdm2-MdmX inh 53.1 | Mdm2 MdmX conf inactive
CCc1ccccc1N1CC(C(=O)Nc2cc(S(=O)(=O)N3CCCC3)ccc2Cl)CC1=O (stereo not drawn)	none (no result: CSC inhib, SKKanGAS inh)
O=C(CN1CCN(c2ccccc2Cl)CC1)NC1CCCc2ccccc21 (stereo not drawn)	none

From PubChem BioAssay
